Measured values from ChEMBL document CHEMBL3526146, “In vitro and in vivo metabolism and pharmacokinetics of BMS-562086, a potent and orally bioavailable corticotropin-releasing factor-1 receptor antagonist” (Drug Metab Dispos, 2012).

Experiments:
[1] = Drug metabolism in cynomolgus monkey cryopreserved hepatocytes assessed as BMS-572273 metabolite level at 25 uM after 3 hrs by LC-MS/MS analysis; assay type: ADME, cell-based, Macaca fascicularis, Hepatocyte
Summary of the method: (§1)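 Mouse, rat, dog, monkey and human hepatocytes (trypan blue viability checked) at 1.0×10^6 cells/ml in Krebs-Henseleit buffer were incubated with 25 µM compound, in duplicate. Conditions were 37°C, 95/5 O2/CO2, orbital shaking, 3 h. 7-Ethoxycoumarin and 7-hydroxycoumarin (100 µM) served as positive controls, with a cell-free negative control. Reactions were quenched with ice-cold acetonitrile, then sonicated and centrifuged; supernatants were analysed by LC/MS/MS.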

[2] = Drug metabolism in mouse hepatocytes at 25 uM after 3 hrs by LC-MS/MS analysis; assay type: ADME, cell-based, Hepatocyte
Summary of the method: (§2)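 Hepatocytes checked for viability by trypan blue exclusion, then diluted in Krebs-Henseleit buffer to 1.0 × 10^6 cells/ml. Incubated in duplicate with 25 µM compound at 37°C for 3 h on an orbital shaker (80 rpm) under 95/5 O2/CO2. Negative control had no cells. Stopped with ice-cold acetonitrile, sonicated, centrifuged; supernatant analysed by LC/MS/MS.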

Liver microsome [3] = assay: Drug metabolism in dog liver microsomes assessed as DPH-124921 metabolite level at 100 uM after 1 hr in presence of NADPH; assay type: ADME, Canis lupus familiaris
Summary of the method: (§3)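 Mouse, rat, dog, monkey and human liver microsomes (1 mg/ml protein) were incubated with 100 µM compound in 100 mM phosphate buffer. Reactions were started with 1 mM NADPH and run 1 h at 37°C in duplicate. Controls lacked protein or NADPH, plus a 7-ethoxycoumarin (100 µM) positive control. Metabolites were identified by LC/MS/MS.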

Liver microsome [4] = assay: Drug metabolism in rat liver microsomes assessed as BMS-572273 metabolite level at 100 uM after 1 hr in presence of NADPH; assay type: ADME
Summary of the method: (§4)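 Liver microsomes (1 mg/ml protein) in 100 mM phosphate buffer with 100 µM test compound. Reaction started by adding NADPH (1 mM), then run at 37°C for 1 h in a shaking water bath, in duplicate. Controls lacked microsomal protein or NADPH; 7-ethoxycoumarin (100 µM) was the positive control. Metabolites identified by LC/MS/MS.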

[5] = Drug metabolism in mouse hepatocytes assessed as DPH-123554 metabolite level at 25 uM after 3 hrs by LC-MS/MS analysis; assay type: ADME, cell-based, Hepatocyte; summary of the method: as §2
[6] = Drug metabolism in beagle dog hepatocytes at 25 uM after 3 hrs by LC-MS/MS analysis; assay type: ADME, cell-based, Canis lupus familiaris, Hepatocyte; summary of the method: as §1
Liver microsome [7] = assay: Drug metabolism in beagle dog liver microsomes assessed as DPH-123554 metabolite level at 100 uM after 1 hr in presence of NADPH; assay type: ADME, Canis lupus familiaris; summary of the method: as §3
[8] = Detection of compound level in cynomolgus monkey liver microsomes treated with 100 uM of BMS-562086 after 1 hr by LC-MS/MS analysis
[9] = Retention time of the compound by HPLC method; assay type: physicochemical
[10] = Drug metabolism in rat hepatocytes assessed as DPH-123554 metabolite level at 25 uM after 3 hrs by LC-MS/MS analysis; assay type: ADME, cell-based, Hepatocyte; summary of the method: as §2
[11] = Drug metabolism in human cryopreserved hepatocytes assessed as DPH-124921 metabolite level at 25 uM after 3 hrs by LC-MS/MS analysis; assay type: ADME, cell-based, Hepatocyte; summary of the method: as §2
Hepatocyte [12] = assay: Detection of compound level in rat hepatocytes treated with 25 uM of BMS-562086 after 3 hrs by LC-MS/MS analysis; assay type: ADME, cell-based; summary of the method: as §1
[13] = Drug metabolism in human cryopreserved hepatocytes assessed as DPH-123554 metabolite level at 25 uM after 3 hrs by LC-MS/MS analysis; assay type: ADME, cell-based, Hepatocyte; summary of the method: as §2
Liver microsome [14] = assay: Detection of compound level in rat liver microsomes treated with 100 uM of BMS-562086 after 1 hr by LC-MS/MS analysis
[15] = Drug metabolism in rat hepatocytes assessed as BMS-572273 metabolite level at 25 uM after 3 hrs by LC-MS/MS analysis; assay type: ADME, cell-based, Hepatocyte; summary of the method: as §2
[16] = Drug metabolism in cynomolgus monkey liver microsomes assessed as BMS-572273 metabolite level at 100 uM after 1 hr in presence of NADPH; assay type: ADME, Macaca fascicularis; summary of the method: as §3
[17] = Drug metabolism in mouse liver microsomes assessed as DPH-123554 metabolite level at 100 uM after 1 hr in presence of NADPH; assay type: ADME; summary of the method: as §4
[18] = Drug metabolism in mouse liver microsomes assessed as DPH-124921 metabolite level at 100 uM after 1 hr in presence of NADPH; assay type: ADME; summary of the method: as §4
Hepatocyte [19] = assay: Detection of compound level in mouse hepatocytes treated with 25 uM of BMS-562086 after 3 hrs by LC-MS/MS analysis; assay type: ADME, cell-based; summary of the method: as §1
[20] = Drug metabolism in mouse hepatocytes assessed as BMS-572273 metabolite level at 25 uM after 3 hrs by LC-MS/MS analysis; assay type: ADME, cell-based, Hepatocyte; summary of the method: as §2
[21] = Drug metabolism in mouse hepatocytes assessed as DPH-124921 metabolite level at 25 uM after 3 hrs by LC-MS/MS analysis; assay type: ADME, cell-based, Hepatocyte; summary of the method: as §2
[22] = Drug metabolism in cynomolgus monkey cryopreserved hepatocytes assessed as DPH-124921 metabolite level at 25 uM after 3 hrs by LC-MS/MS analysis; assay type: ADME, cell-based, Macaca fascicularis, Hepatocyte; summary of the method: as §1
[23] = Drug metabolism in cynomolgus monkey cryopreserved hepatocytes assessed as DPH-123554 metabolite level at 25 uM after 3 hrs by LC-MS/MS analysis; assay type: ADME, cell-based, Macaca fascicularis, Hepatocyte; summary of the method: as §1
Liver microsome [24] = assay: Drug metabolism in human liver microsomes assessed as DPH-124921 metabolite level at 100 uM after 1 hr in presence of NADPH; assay type: ADME; summary of the method: as §4
[25] = Drug metabolism in human cryopreserved hepatocytes at 25 uM after 3 hrs by LC-MS/MS analysis; assay type: ADME, cell-based, Hepatocyte; summary of the method: as §2
Liver microsome [26] = assay: Drug metabolism in rat liver microsomes at 100 uM after 1 hr in presence of NADPH; assay type: ADME; summary of the method: as §4
[27] = Drug metabolism in cynomolgus monkey cryopreserved hepatocytes at 25 uM after 3 hrs by LC-MS/MS analysis; assay type: ADME, cell-based, Macaca fascicularis, Hepatocyte; summary of the method: as §1
[28] = Drug metabolism in rat hepatocytes at 25 uM after 3 hrs by LC-MS/MS analysis; assay type: ADME, cell-based, Hepatocyte; summary of the method: as §2
[29] = Drug metabolism in cynomolgus monkey liver microsomes at 100 uM after 1 hr in presence of NADPH; assay type: ADME, Macaca fascicularis; summary of the method: as §3
[30] = Drug metabolism in beagle dog hepatocytes assessed as BMS-572273 metabolite level at 25 uM after 3 hrs by LC-MS/MS analysis; assay type: ADME, cell-based, Canis lupus familiaris, Hepatocyte; summary of the method: as §1
[31] = Drug metabolism in cynomolgus monkey liver microsomes assessed as DPH-123554 metabolite level at 100 uM after 1 hr in presence of NADPH; assay type: ADME, Macaca fascicularis; summary of the method: as §3
Liver microsome [32] = assay: Drug metabolism in rat liver microsomes assessed as DPH-123554 metabolite level at 100 uM after 1 hr in presence of NADPH; assay type: ADME; summary of the method: as §4
Liver microsome [33] = assay: Drug metabolism in rat liver microsomes assessed as DPH-124921 metabolite level at 100 uM after 1 hr in presence of NADPH; assay type: ADME; summary of the method: as §4
Liver microsome [34] = assay: Drug metabolism in human liver microsomes assessed as DPH-123554 metabolite level at 100 uM after 1 hr in presence of NADPH; assay type: ADME; summary of the method: as §4
Liver microsome [35] = assay: Detection of compound level in beagle dog liver microsomes treated with 100 uM of BMS-562086 after 1 hr by LC-MS/MS analysis

Structure (SMILES)	Drug metabolism [1]	Drug metabolism [2]	Drug metabolism (Liver microsome [3])	Drug metabolism (Liver microsome [4])	Drug metabolism [5]	Drug metabolism [6]	Drug metabolism (Liver microsome [7])	Drug metabolism [8]	Retention_time [9]	Drug metabolism [10]	Drug metabolism [11]	Drug metabolism (Hepatocyte [12])	Drug metabolism [13]	Drug metabolism (Liver microsome [14])	Drug metabolism [15]	Drug metabolism [16]	Drug metabolism [17]	Drug metabolism [18]	Drug metabolism (Hepatocyte [19])	Drug metabolism [20]	also measured
COc1ccc(-c2c(C)nn3c(N)nc(C)nc23)c(C)n1	metabolite_detected	metabolite_detected	metabolite_detected	metabolite_detected	metabolite_detected	metabolite_detected	metabolite_detected	metabolite_detected	28.5 min	metabolite_detected	metabolite_detected	metabolite_detected	metabolite_detected	metabolite_detected	metabolite_detected	metabolite_detected	metabolite_detected	metabolite_detected	metabolite_detected	metabolite_detected	Drug metabolism [21]: metabolite_detected; Drug metabolism [22]: metabolite_detected; Drug metabolism [23]: metabolite_detected; Drug metabolism (Liver microsome [24]): metabolite_detected; Drug metabolism [25]: metabolite_detected; Drug metabolism (Liver microsome [26]): metabolite_detected; Drug metabolism [27]: metabolite_detected; Drug metabolism [28]: metabolite_detected; Drug metabolism [29]: metabolite_detected; Drug metabolism [30]: metabolite_detected; Drug metabolism [31]: metabolite_detected; Drug metabolism (Liver microsome [32]): metabolite_detected; Drug metabolism (Liver microsome [33]): metabolite_detected; Drug metabolism (Liver microsome [34]): metabolite_detected; Drug metabolism (Liver microsome [35]): metabolite_detected
COc1ccc(-c2c(C)nn3c(O)nc(C)nc23)c(C)n1	metabolite_detected	metabolite_detected	metabolite_detected	metabolite_detected	metabolite_detected	metabolite_detected	metabolite_detected	metabolite_detected	25.6 min	metabolite_detected	metabolite_detected	metabolite_detected	metabolite_detected	metabolite_detected	metabolite_detected	metabolite_detected	metabolite_detected	metabolite_detected	metabolite_detected	metabolite_detected	Drug metabolism [21]: metabolite_detected; Drug metabolism [22]: metabolite_detected; Drug metabolism [23]: metabolite_detected; Drug metabolism (Liver microsome [24]): metabolite_detected; Drug metabolism [25]: metabolite_detected; Drug metabolism (Liver microsome [26]): metabolite_detected; Drug metabolism [27]: metabolite_detected; Drug metabolism [28]: metabolite_detected; Drug metabolism [29]: metabolite_detected; Drug metabolism [30]: metabolite_detected; Drug metabolism [31]: metabolite_detected; Drug metabolism (Liver microsome [32]): metabolite_detected; Drug metabolism (Liver microsome [33]): metabolite_detected; Drug metabolism (Liver microsome [34]): metabolite_detected; Drug metabolism (Liver microsome [35]): metabolite_detected
CC[C@@H](C)Nc1nc(C)nc2c(-c3ccc(OC)nc3C)c(C)nn12 [PEXACERFONT]	metabolite_detected	metabolite_detected	metabolite_detected	metabolite_detected	metabolite_detected	metabolite_detected	metabolite_detected	metabolite_detected	52.2 min	metabolite_detected	metabolite_detected	metabolite_detected	metabolite_detected	metabolite_detected	metabolite_detected	metabolite_detected	metabolite_detected	metabolite_detected	metabolite_detected	metabolite_detected	Drug metabolism [21]: metabolite_detected; Drug metabolism [22]: metabolite_detected; Drug metabolism [23]: metabolite_detected; Drug metabolism (Liver microsome [24]): metabolite_detected; Drug metabolism [25]: metabolite_detected; Drug metabolism (Liver microsome [26]): metabolite_detected; Drug metabolism [27]: metabolite_detected; Drug metabolism [28]: metabolite_detected; Drug metabolism [29]: metabolite_detected; Drug metabolism [30]: metabolite_detected; Drug metabolism [31]: metabolite_detected; Drug metabolism (Liver microsome [32]): metabolite_detected; Drug metabolism (Liver microsome [33]): metabolite_detected; Drug metabolism (Liver microsome [34]): metabolite_detected; Drug metabolism (Liver microsome [35]): metabolite_detected
